{
  "source": "paper PMC7933111",
  "about": "(ACS chemical neuroscience, 2021)",
  "key": {"[1]": {"test_system": "5-HT2AR", "assay": "IP1 accumulation in vivo", "parameters": "species or system mouse", "how_it_was_run": "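Male C57BL/6 mice, 10 weeks old, received LiCl 200 mg/kg and returned home 30 min before treatment; co-administered antagonist was given in the same solution. Mice were decapitated 60 min later, and frontal cortex and posterior cerebellum were frozen at −80 °C. Tissue was bead-lysed at 4 °C in kit buffer with 50 mM LiCl and centrifuged at 17 000g. HTRF was read in duplicate; inverted 615/665 ratio, cortex/cerebellum fold-change; n = 3/group.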"}, "[2]": {"test_system": "C57BL/6 wild-type mice", "assay": "Head-twitch response", "assay_type": "in vivo, mouse", "details": "for effect of antagonist pretreatment on HTR in mice administered 1-NP or 2-NP: 5-HT1AR antagonist WAY100635 or 5-HT2CR antagonist SB-242084 pretreatment; for HTR counts vs vehicle: 5 mg/kg, first 30 min postinjection, wild-type"}, "[3]": {"molecular_target": "T1, 5-HT2AR (Homo sapiens, UniProt P28223)", "T1 sequence (P28223 whole entry)": "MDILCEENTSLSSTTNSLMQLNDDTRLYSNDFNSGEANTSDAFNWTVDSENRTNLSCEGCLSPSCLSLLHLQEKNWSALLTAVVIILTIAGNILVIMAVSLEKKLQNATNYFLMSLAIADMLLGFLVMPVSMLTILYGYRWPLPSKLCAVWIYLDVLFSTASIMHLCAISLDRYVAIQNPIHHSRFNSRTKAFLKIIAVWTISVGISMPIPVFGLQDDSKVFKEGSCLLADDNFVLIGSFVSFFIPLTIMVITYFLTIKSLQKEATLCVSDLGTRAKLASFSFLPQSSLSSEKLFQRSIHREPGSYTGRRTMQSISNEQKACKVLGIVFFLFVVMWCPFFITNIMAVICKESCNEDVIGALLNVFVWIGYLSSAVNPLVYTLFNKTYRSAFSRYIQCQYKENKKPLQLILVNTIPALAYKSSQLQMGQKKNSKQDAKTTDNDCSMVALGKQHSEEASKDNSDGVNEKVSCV", "assay_type": "binding"}, "[4]": {"test_system": "mice", "assay": "GI effect of 5-HTP in mice", "assay_type": "in vivo, mouse", "details": "i.p., data not shown"}, "[5]": {"molecular_target": "T1, 5-HT2AR", "assay": "Intracellular Ca2+ mobilization", "assay_type": "cell-based", "details": "for Emax: HEK293, read-out: Emax (Ca2+ mobilization)"}, "[6]": {"test_system": "mice", "assay": "Quantification of feces", "assay_type": "in vivo, mouse", "how_it_was_run": "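Mice habituated to the monitoring chambers and to i.p. injections were acclimated 30 min, then injected i.p. with drug(s) or saline vehicle at 10 μL/g. Feces were counted over the first 30 min; pellets present before or immediately after injection were excluded. n = 9; two-way ANOVA with Bonferroni post hoc.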"}, "[7]": {"test_system": "rats trained to distinguish DOM from vehicle", "details": "cited from earlier work"}, "[8]": {"test_system": "5-HT2A-KO mice", "assay": "Head-twitch response", "assay_type": "in vivo, mouse", "details": "5 mg/kg, first 30 min postinjection", "how_it_was_run": "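Adult (8–16 weeks) male 5-HT2A-KO mice rederived from 129sv (F5), from the authors' colony. After 30 min of chamber habituation for baseline, mice were dosed and followed 90 min by magnetometer. HTR counts were automated with minor visual checking and summed over the first 30 min post-injection, then compared with vehicle by one-way ANOVA with Bonferroni post hoc; n = 5–12.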"}, "[9]": {"molecular_target": "T1, 5-HT2AR", "assay_type": "binding", "remark": "listed apart in the source"}, "[10]": {"test_system": "c-fos, egr-1, egr-2", "assay": "Immediate early gene expression in somatosensory cortex, wild-type mice", "assay_type": "in vivo, mouse", "details": "5 mg/kg, 60 min, wild-type 129S6/SvEv"}, "[11]": {"molecular_target": "T1, 5-HT2AR", "assay": "IP1 accumulation in vitro", "assay_type": "cell-based", "details": "single concentration, 30 min at 37 °C"}, "[12]": {"molecular_target": "5-HT2AR", "assay": "[3H]ketanserin binding displacement, mouse frontal cortex membranes", "details": "5 nM [3H]ketanserin"}, "[13]": {"test_system": "c-fos, egr-1, egr-2", "assay": "Immediate early gene expression in somatosensory cortex, 5-HT2AR-KO mice", "assay_type": "in vivo, mouse", "details": "5 mg/kg, 60 min, 5-HT2AR-KO littermates", "how_it_was_run": "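Adult (10–20 weeks) 129S6/SvEv 5-HT2AR-KO mice, born to Htr2a± heterozygote breeders. Somatosensory cortex was taken 60 min after 5 mg/kg test compound or vehicle, and c-fos, egr-1 and egr-2 expression was measured alongside a housekeeping gene; n = 5.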"}},
  "note": "Like-named read-outs stand apart in the source and are kept apart here.",
  "data": [
    {"molecule": "COc1cccc([C@H](O)C2CCN(CCc3ccc(F)cc3)CC2)c1OC", "note": "[M100907, (R)-(+)-α-(2,3-dimethoxyphenyl)-1-[2-(4-fluorophenyl)ethyl]-4-pipidinemethanol]", "values": [
      {"measurement": "effect on quipazine-induced IP1 accumulation in vivo", "setting": "[1]; M100907 0.1 mg/kg with quipazine 5 mg/kg", "result": "successfully blocked"}
    ]},
    {"molecule": "6-chloro-2,3-dihydro-5-methyl-N-[6-[(2-methyl-3-pyridinyl)oxy]-3-pyridinyl]-1H-indole-1-carboxyamide dihydrochloride [SB-242084]", "values": [
      {"measurement": "effect of antagonist pretreatment on HTR in mice administered 1-NP or 2-NP", "setting": "[2]", "result": "did not significantly affect HTR"}
    ]},
    {"molecule": "c1ccc2c(N3CCNCC3)cccc2c1", "note": "[1-NP, 1-(naphthalen-1-yl)piperazine]", "values": [
      {"measurement": "HTR counts vs vehicle", "setting": "[2]", "result": "Neither isoquipazine nor 1-NP produced changes in HTR counts"},
      {"measurement": "HTR dose-response", "setting": "[2]; i.p.", "result": "apparent suppression of HTR counts at all tested doses"},
      {"measurement": "Ki", "setting": "[3]", "result": 100, "unit": "nM"}
    ]},
    {"molecule": "N[C@@H](Cc1c[nH]c2ccc(O)cc12)C(=O)O", "note": "[5-HTP, 5-hydroxytryptophan]", "values": [
      {"measurement": "GI effect", "setting": "[4]", "result": "produced diarrhea"}
    ]},
    {"molecule": "c1ccc2c(N3CCNCC3)nccc2c1", "note": "[isoquipazine, 1-(piperazin-1-yl)isoquinoline]", "values": [
      {"measurement": "IC50", "setting": "[5]", "result": 24.7, "unit": "µM"},
      {"measurement": "HTR counts vs vehicle", "setting": "[2]", "result": "Neither isoquipazine nor 1-NP produced changes in HTR counts"},
      {"measurement": "Ki", "setting": "[3]", "result": 3800, "unit": "nM"}
    ]},
    {"molecule": "COc1ccccc1N1CCN(CCN(C(=O)C2CCCCC2)c2ccccn2)CC1.O=C(O)/C=C\\C(=O)O", "note": "[WAY100635, N-[2-[4-(2-methoxyphenyl)-1-piperazinyl]ethyl]-N-2-pyridinylcyclohexanecarboxamide maleate]", "values": [
      {"measurement": "effect of antagonist pretreatment on HTR in mice administered 1-NP or 2-NP", "setting": "[2]", "result": "did not significantly affect HTR"}
    ]},
    {"molecule": "Cc1nccn1CC1CCc2c(c3ccccc3n2C)C1=O", "note": "(stereo not drawn) [ondansetron, 1,2,3,9-tetrahydro-9-methyl-3-[(2-methyl-1H-imidazol-1-yl)methyl]-4H-carbazol-4-one]", "values": [
      {"measurement": "effect on quipazine-induced feces count increase", "setting": "[6]; ondansetron 1 mg/kg with quipazine 5 mg/kg, 30 min following cotreatment", "result": "successfully reduced"}
    ]},
    {"molecule": "c1ccc2cc(N3CCNCC3)ccc2c1", "note": "[2-NP, 1-(naphthalen-2-yl)piperazine]", "values": [
      {"measurement": "EC50", "setting": "[5]", "result": 0.15, "unit": "µM"},
      {"measurement": "Emax", "setting": "[5]", "result": 48.9, "unit": "%"},
      {"measurement": "generalization for the DOM stimulus", "setting": "[7]", "result": "full generalization"},
      {"measurement": "HTR counts vs vehicle", "setting": "[2]", "result": "increase in HTR that differed statistically from vehicle"},
      {"measurement": "ED50", "setting": "[2]; Mus musculus, ip, read-out: ED50 (HTR)", "result": "0.42 ± 0.2", "unit": "mg/kg"},
      {"measurement": "HTR dose-response", "setting": "[2]; i.p.", "result": "dose-dependent"},
      {"measurement": "Ki", "setting": "[3]", "result": 724, "unit": "nM"},
      {"measurement": "HTR vs vehicle in 5-HT2AR-KO mice", "setting": "[8]", "result": "did not differ"}
    ]},
    {"molecule": "c1ccc2nc(N3CCNCC3)ccc2c1", "note": "[quipazine, 2-(piperazin-1-yl)quinoline]", "values": [
      {"measurement": "Ki", "setting": "[9]", "result": 5.13, "unit": "µM"},
      {"measurement": "EC50", "setting": "[5]", "result": 7.26, "unit": "µM"},
      {"measurement": "Emax", "setting": "[5]", "result": 44.3, "unit": "%"},
      {"measurement": "cortical expression of c-fos, egr-1 and egr-2", "setting": "[10]", "result": "exhibited changes in the cortical expression of c-fos, egr-1, and egr-2"},
      {"measurement": "IP1 accumulation (in words)", "setting": "[11]", "result": "robust increase of IP1 accumulation"},
      {"measurement": "effect on HTR counts", "setting": "[2]; different doses, i.p., 90 min recording", "result": "robust and long-lasting increase on HTR counts"},
      {"measurement": "duration of HTR increase", "setting": "[2]; highest doses evaluated", "result": "over 90 min"},
      {"measurement": "time of peak of HTR increase post injection", "setting": "[2]; i.p.", "result": "≤ 30", "unit": "min"},
      {"measurement": "effect on feces count", "setting": "[6]; quipazine 5 mg/kg, first 30 min", "result": "feces count increase"},
      {"measurement": "pKi", "setting": "[12]", "result": "5.601 ± 0.16"},
      {"measurement": "Ki", "setting": "[3]", "result": 20000, "unit": "nM"},
      {"measurement": "HTR vs vehicle in 5-HT2AR-KO mice", "setting": "[8]", "result": "did not differ"},
      {"measurement": "changes in c-fos, egr-1 and egr-2 expression", "setting": "[13]", "result": "not observed"},
      {"measurement": "IP1 accumulation in frontal cortex vs vehicle", "setting": "[1]; 5 mg/kg, LiCl 200 mg/kg pretreatment, 60 min", "result": "greater accumulation of IP1"}
    ]}
  ]
}
